Laboratory results from ChEMBL document CHEMBL1149287, “Synthetic bryostatin analogues activate the RasGRP1 signaling pathway” (J Med Chem, 2004).
Activity calls are given as the source filed them. The calls are words filed in the database; no cut-off is given here.

How the values were obtained:
PBL = assay: Induction of T cell activation marker CD69 expression in PBL cells; format: functional, cell-based; conditions: Homo sapiens
Summary of the method: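 Human peripheral blood lymphocytes from a healthy donor, isolated on Ficoll-hypaque, treated immediately overnight in RPMI with 100 nM DAG analogue or DMSO; fixed in 2% paraformaldehyde, co-stained for CD4 (FITC) and CD69 (PE), analysed by flow cytometry.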

[1] = biological target: T1, RAS guanyl-releasing protein 1 (Homo sapiens) (UniProt O95267); assay: Induction of translocation of RasGRP1 to plasma membrane in HEK293 cells; format: cell-based
T1 sequence (whole entry): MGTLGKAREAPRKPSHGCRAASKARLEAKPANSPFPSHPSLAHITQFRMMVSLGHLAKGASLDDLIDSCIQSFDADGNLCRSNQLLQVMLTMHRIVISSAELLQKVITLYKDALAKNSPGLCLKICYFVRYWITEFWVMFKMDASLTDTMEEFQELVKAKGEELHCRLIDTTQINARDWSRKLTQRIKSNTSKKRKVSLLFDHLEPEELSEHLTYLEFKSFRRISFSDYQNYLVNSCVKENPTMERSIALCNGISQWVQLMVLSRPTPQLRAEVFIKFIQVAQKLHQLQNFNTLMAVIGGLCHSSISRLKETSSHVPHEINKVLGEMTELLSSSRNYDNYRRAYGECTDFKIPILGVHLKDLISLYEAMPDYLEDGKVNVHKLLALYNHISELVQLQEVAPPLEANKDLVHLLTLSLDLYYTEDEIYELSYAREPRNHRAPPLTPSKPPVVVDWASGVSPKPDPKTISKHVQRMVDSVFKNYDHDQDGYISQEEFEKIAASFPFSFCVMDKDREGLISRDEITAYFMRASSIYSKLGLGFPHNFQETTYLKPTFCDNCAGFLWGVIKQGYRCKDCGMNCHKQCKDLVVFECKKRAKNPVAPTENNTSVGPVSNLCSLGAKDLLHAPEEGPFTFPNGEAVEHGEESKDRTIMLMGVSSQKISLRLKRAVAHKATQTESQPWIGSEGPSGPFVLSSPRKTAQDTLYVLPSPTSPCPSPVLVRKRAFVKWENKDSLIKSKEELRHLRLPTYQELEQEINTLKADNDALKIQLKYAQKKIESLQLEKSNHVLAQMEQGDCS
Summary of the method: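 HEK-293 cells on glass coverslips transfected with 5 μg pEF-GFP-RasGRP1 (or pEF-GFP), after 48 h given 100 nM DAG analogue or DMSO for 10 min at 37 °C, fixed in 4% paraformaldehyde; GFP location imaged by confocal microscopy, at least five 0.45 μm slices per cell.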

Jurkat = assay: Induction of T cell activation marker CD69 expression in Jurkat T cells at 100 nM; format: functional, cell-based; conditions: Homo sapiens
Summary of the method: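 Jurkat T cells kept in RPMI with 10% FBS, incubated overnight with 100 nM DAG analogue or DMSO, fixed in 2% paraformaldehyde, stained with PE-anti-CD69, surface CD69 read by FACS.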

Rat2 [2] = assay: Accumulation of Ras-GTP level in Rat2 cells expressing empty pBabePuro vector; format: functional, cell-based; conditions: Rattus norvegicus
Summary of the method: (§1)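 Rat2 fibroblasts (DMEM, 10% FBS) stably carrying retroviral pBabePuro, empty or with human RasGRP1 cDNA, exposed 10 min to 100 nM DAG analogue or DMSO vehicle. Ras-GTP measured by Ras-binding-domain pulldown with pan-Ras immunoblot; phospho-Erk p44/p42 and total Ras by immunoblot.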

Rat2 [3] = assay: Induction of increase in Ras-GTP level in Rat2 cells expressing human […] at 100 nM; format: functional, cell-based; summary of the method: as §1
Thymocyte [4] = assay: Activation of ERK in wild type mouse thymocytes at 100 nM; format: functional, cell-based
Summary of the method: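 Wild-type mouse thymocytes (RPMI 1640, 10% FBS) exposed 10 min to DAG analogue at 100, 10 or 1 nM, then lysed; phospho-Erk p44/p42 detected by immunoblot.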

Thymocyte [5] = assay: Activation of ERK in knockout mouse RasGRP1- mutant thymocytes; format: functional, cell-based
Summary of the method: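 Thymocytes isolated in RPMI 1640 with 10% FBS from young wild-type or RasGRP1 knockout mice, given DMSO or DAG analogue for 10 min, then lysed and immunoblotted for phospho-Erk p44/p42.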

Lymphocyte [6] = assay: Induction of T cell activation marker CD69 expression in concanavalin-A activated CD4+ mouse spleen lymphocytes; format: functional, tissue-based
Lymphocyte [7] = assay: Induction of T cell activation marker CD69 expression in concanavalin-A activated CD8+ mouse spleen lymphocytes; format: functional, tissue-based

Row | SMILES | Activity (PBL) | Activity [1] | Activity (Jurkat) | Activity (Rat2 [2]) | Activity (Rat2 [3]) | Activity (Thymocyte [4]) | Activity (Thymocyte [5]) | Activity (Lymphocyte [6]) | Activity (Lymphocyte [7])
1 | CCCCCCCC(=O)O[C@H]1/C(=C/C(=O)OC)CC2C[C@H]([C@H](O)CC)OC(=O)C[C@H](O)C[C@@H]3CCC[C@H](C[C@H]4CCO[C@H](/C=C/C(C)(C)[C@]1(O)O2)O4)O3 | Active | Active | Active | inactive | Active | Active | inactive | Active | Active
2 | CCCCCCCCCCCCCC(=O)O[C@@H]1[C@@H](C)[C@@]2(O)[C@@H](C=C(CO)C[C@]3(O)C(=O)C(C)=C[C@@H]23)[C@@H]2C(C)(C)[C@]12OC(C)=O | Active | Active | Active | inactive | Active | Active | inactive | Active | Active
3 | CCCCCCCC(=O)O[C@H]1/C(=C/C(=O)OC)CC2C[C@H]([C@@H](CC)OC)OC(=O)C[C@H](O)C[C@@H]3CCC[C@H](C[C@H]4CCO[C@H](/C=C/C(C)(C)[C@]1(O)O2)O4)O3 | Active | Active | Active | inactive | Active | Active | inactive | Active | Active
